Results: ChEMBL document CHEMBL4680191, “Discovery of novel akt1 inhibitor induces autophagy associated death in hepatocellular carcinoma cells” (Eur J Med Chem, 2020)
Active and inactive are the calls of the source. The calls are words filed in the database; no cut-off is given here.

Assays:
[1] = test system: Huh-7; test: Induction of apoptosis in human Huh-7 cells assessed as viable cells at 0.1 uM by Annexin V/propidium iodide staining based flow cytometric analysis (reference value: 94.83%); format: functional; settings: read-out: Activity
[2] = test system: Huh-7; test: Antitumour activity against human Huh-7 cells xenografted in nude mouse assessed as reduction in tumour growth at […], ip up to 15 days; format: functional, organism-based; settings: time day <=15
Method in brief: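 Nude mice bearing subcutaneous Huh-7 xenografts received 25 or 50 mg/Kg compound intraperitoneally. Tumor volume was followed from day 1 to day 15, with excised tumors weighed at the end. Body weight was also monitored.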

[3] = test system: Huh-7; test: Induction of apoptosis in human Huh-7 cells assessed as reduction in Bcl-2 expression at 0.1 to 0.2 uM Western blot analysis; format: functional, cell-based; settings: dose 0.1-0.2 µM
Method in brief: (§1)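 Huh-7 cells were treated with or without compound. Total protein extracts were separated by SDS-PAGE and transferred to PVDF. Membranes were probed with primary antibodies, then HRP-conjugated secondary antibody (1:10,000), and detected by enhanced chemiluminescence.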

[4] = test system: Huh-7; test: Induction of apoptosis in human Huh-7 cells assessed as necrotic cells at 0.1 uM by Annexin V/propidium iodide staining based flow cytometric analysis (reference value: 0.59%); format: functional
[5] = test system: Huh-7; test: Induction of apoptosis in human Huh-7 cells assessed as early apoptotic cells at 0.1 uM by Annexin V/propidium iodide staining based flow cytometric analysis (reference value: 1.43%); format: functional
[6] = test system: Huh-7; test: Induction of autophagy in human Huh-7 cells harboring GFP-LC3 assessed as increase in number of the autophagosome puncta at 0.2 uM after 6 hrs; format: functional, cell-based
Method in brief: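 GFP-LC3-transfected cells were exposed to saline or compound for 6 h, then fixed with paraformaldehyde. Autophagosome puncta were scored by fluorescence of accumulated GFP-LC3.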

[7] = test system: RAC-gamma serine/threonine-protein kinase (Homo sapiens), Q9Y243 [S472D]; test: Inhibition of full length human Akt3 S472D mutant assessed as remaining activity at 1 uM using GRPRTSSFAEGKK as substrate incubated for 40 mins by scintillation counting method relative to control
Method in brief: (§2)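 Eurofins KinaseProfiler kinase assay on human Akt1, Akt2 and Akt3. Compounds were tested at 1 µM. Residual kinase activity is reported as % of control.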

[8] = test system: Huh-7; test: Induction of apoptosis in human Huh-7 cells assessed as upregulation of cleaved caspase-3 protein expression at 0.1 to 0.2 uM by Western blot analysis; format: functional, cell-based; settings: dose 0.1-0.2 µM; method in brief: as §1
[9] = test system: Huh-7; test: Induction of apoptosis in human Huh-7 cells by Annexin V/propidium iodide staining based flow cytometric analysis; format: functional, cell-based; settings: dose 0.1-0.2 µM
[10] = test system: Huh-7; test: Induction of autophagy in human Huh-7 cells assessed as reduction in cathepsin D activity at 0.2 uM in presence of Baf-A1; format: functional, cell-based
[11] = test system: Huh-7; test: Antitumour activity against human Huh-7 cells xenografted in nude mouse assessed as increase in apoptotic cells at […], ip up to 15 days by TUNEL assay; format: functional, organism-based; settings: time day <=15
Method in brief: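 Tumor sections came from Huh-7 xenografted nude mice given 25 or 50 mg/Kg intraperitoneally over 15 days. Apoptotic cells were detected by TUNEL staining.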

[12] = test system: Huh-7; test: Induction of apoptosis in human Huh-7 cells assessed as early apoptotic cells at 0.2 uM by Annexin V/propidium iodide staining based flow cytometric analysis (reference value: 1.43%); format: functional
[13] = test system: Huh-7; test: Induction of autophagy flux arrest in human Huh-7 cells assessed as reduction in LAMP1 at 0.2 uM by immunofluorescence staining based assay; format: functional, cell-based
Method in brief: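 Huh-7 cells with or without 0.2 µM compound were immunofluorescently co-stained for LC3 (autophagosome) and LAMP1 (lysosome). Co-localization was assessed by fluorescence imaging.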

[14] = organism: Homo sapiens; test: Inhibition of full length human Akt1 […] mutant assessed as remaining activity at 1 uM using GRPRTSSFAEGKK as substrate incubated for 40 mins by scintillation counting method relative to control; method in brief: as §2
[15] = test system: Huh-7; test: Induction of apoptosis in human Huh-7 cells assessed as late apoptotic cells at 0.1 uM by Annexin V/propidium iodide staining based flow cytometric analysis (reference value: 3.15%); format: functional
[16] = test system: Huh-7; test: Induction of autophagy in human Huh-7 cells assessed as reduction in cathepsin D activity at 0.2 uM in presence of 3-MA; format: functional, cell-based
[17] = molecular target: RAC-gamma serine/threonine-protein kinase (Homo sapiens, UniProt Q9Y243, S472D); test: Inhibition of full length human Akt3 S472D mutant using GRPRTSSFAEGKK as substrate incubated for 40 mins by scintillation counting method
Method in brief: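 Eurofins KinaseProfiler enzymatic assay on human Akt isoforms. IC50 values are the mean of at least three independent replicates ± standard deviation.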

[18] = test system: Huh-7; test: Cytotoxicity against human Huh-7 cells assessed as reduction in cell viability by MTT assay; format: functional, cell-based
Method in brief: (§3)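 Hepatoma cells were grown in DMEM with 10% FBS and streptomycin, then treated with compounds. Viability was read by MTT.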

[19] = test system: Huh-7; test: Induction of autophagosome in human Huh-7 harboring GFP-LC3 cells at 0.2 uM in presence of Baf-A1 by fluorescence microscopic analysis; format: functional, cell-based
[20] = test system: Huh-7; test: Induction of autophagy in human Huh-7 cells assessed as reduction in cathepsin B activity at 0.2 uM in presence of Baf-A1; format: functional, cell-based
[21] = test system: SMMC-7721; test: Cytotoxicity against human SMMC-7721 cells assessed as reduction in cell viability by MTT assay; format: functional, cell-based; method in brief: as §3
[22] = test system: Huh-7; test: Induction of apoptosis in human Huh-7 cells assessed as viable cells at 0.2 uM by Annexin V/propidium iodide staining based flow cytometric analysis (reference value: 94.83%); format: functional; settings: read-out: Activity
[23] = test system: Huh-7; test: Induction of autophagy in human Huh-7 cells assessed as decrease in m-TOR phosphorylation at 0.1 to 0.2 uM by Western blot analysis; format: functional, cell-based; settings: dose 0.1-0.2 µM; method in brief: as §1
[24] = Effect on total GDK3beta protein level in human Huh-7 cells at 0.1 to 0.2 uM by Western blot analysis; format: ADME, cell-based; settings: huh-7, 0.2 µM, dose 0.1-0.2 µM; method in brief: as §1

Sequence of RAC-gamma serine/threonine-protein kinase (Q9Y243 2-479 S472D limits assumed): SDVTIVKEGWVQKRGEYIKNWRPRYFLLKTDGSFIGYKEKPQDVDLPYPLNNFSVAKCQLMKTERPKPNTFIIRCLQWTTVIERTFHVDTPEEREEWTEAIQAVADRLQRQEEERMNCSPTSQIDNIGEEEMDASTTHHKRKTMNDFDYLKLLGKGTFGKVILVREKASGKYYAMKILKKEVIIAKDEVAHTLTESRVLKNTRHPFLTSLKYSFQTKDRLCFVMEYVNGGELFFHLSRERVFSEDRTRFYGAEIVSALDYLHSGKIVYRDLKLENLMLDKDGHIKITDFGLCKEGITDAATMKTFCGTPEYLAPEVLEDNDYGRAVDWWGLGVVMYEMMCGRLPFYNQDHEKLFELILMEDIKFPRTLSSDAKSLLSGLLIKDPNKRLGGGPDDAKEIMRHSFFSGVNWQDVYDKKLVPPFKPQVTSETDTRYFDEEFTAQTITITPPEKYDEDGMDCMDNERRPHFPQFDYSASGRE
Sequence of RAC-gamma serine/threonine-protein kinase (Homo sapiens), Q9Y243 [S472D] (Q9Y243 whole entry S472D): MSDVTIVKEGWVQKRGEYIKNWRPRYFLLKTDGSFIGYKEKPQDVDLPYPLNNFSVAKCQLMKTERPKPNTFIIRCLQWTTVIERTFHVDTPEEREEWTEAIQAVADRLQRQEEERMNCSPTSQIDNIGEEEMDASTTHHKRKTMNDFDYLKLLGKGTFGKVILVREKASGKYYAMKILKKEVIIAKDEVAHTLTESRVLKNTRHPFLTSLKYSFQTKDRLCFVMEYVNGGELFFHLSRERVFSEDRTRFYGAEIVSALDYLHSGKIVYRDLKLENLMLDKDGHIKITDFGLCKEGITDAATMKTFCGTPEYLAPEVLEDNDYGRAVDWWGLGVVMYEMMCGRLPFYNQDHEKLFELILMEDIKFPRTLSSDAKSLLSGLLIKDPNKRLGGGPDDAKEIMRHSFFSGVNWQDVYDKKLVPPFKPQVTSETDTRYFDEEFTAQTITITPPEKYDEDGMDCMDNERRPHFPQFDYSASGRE

With `O=C(C(CNC1CCCC1)c1ccc(Cl)cc1)N1CCN(c2ncnc3sc4c(c23)CCC4)CC1` (centres undefined) the viability at 0.1 µM [1] was 84.2%, the Activity [2] was “Active” and the Activity [3] was “Active”. For the same molecule, the Activity [4] was 2.69%, the Activity [5] was 5.15% and the Activity [6] was “Active”. The Activity [7] was 22%, the Activity [8] was “Active” and the Activity [9] was “Dose-dependent effect”. For the same molecule, the Activity [10] was “Active”, the Activity [11] was “Active” and the Activity [12] was 7.1%. The Activity [13] was “Active”, the Activity [14] was 1% and the Activity [15] was 7.92%. For the same molecule, the Activity [16] was “inactive”, the IC50 [17] was 129 nM and the IC50 [18] was 76 nM. The Activity [19] was “Active”, the Activity [20] was “Active” and the IC50 [21] was 386 nM. The viability at 0.2 µM [22] was 80.8%, the Activity [23] was “Active” and the Activity [24] was “Non-Toxic”.
